Hits are enriched below; roughly 1.5% of the tested compounds scored in any of these assays.
aDG glyco up: increases alpha dystroglycan glycosylation | hit rate 0.22% among 360,000 | Pro5-aDG cells, alpha-DG glycosylation AlphaScreen (IIH6); 0% Pro5, 100% B10-LARGE cell signal | activation, % at 10 µM;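 active means activation of at least 8% versus controls, or a plate z-score of at least 8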;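 further: Pro5 are CHO cells carrying HIG-tagged alpha-DG that lacks glycosylation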
Rev-erbA mod: modulators of human Rev-erb alpha DNA binding | Rev-erbα–FITC-DNA binding, fluorescence polarization, 90 min | activity, % at 10 µM | hit rate 0.79% among 370,000 | P20393 | AID 1259318;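 active means activity above about 14%, limit read from the data; passing the limit was not always enough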
CSN deneddyl inh: inhibitors of human CSN-mediated cullin deneddylation; Q92905; Purified CSN, SCF-Nedd8-OG deneddylation, fluorescence polarization; inhibition, % at 12.5 µM; hit rate 0.38% among 360,000;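 active means pattern-corrected inhibition above about 35%, with an unprinted fluorescence ratio check between 0.5 and 1.5, limit read from the data, passing the limit was not always enough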
Target sequence (Q92905 whole entry, looked up, one chain of several): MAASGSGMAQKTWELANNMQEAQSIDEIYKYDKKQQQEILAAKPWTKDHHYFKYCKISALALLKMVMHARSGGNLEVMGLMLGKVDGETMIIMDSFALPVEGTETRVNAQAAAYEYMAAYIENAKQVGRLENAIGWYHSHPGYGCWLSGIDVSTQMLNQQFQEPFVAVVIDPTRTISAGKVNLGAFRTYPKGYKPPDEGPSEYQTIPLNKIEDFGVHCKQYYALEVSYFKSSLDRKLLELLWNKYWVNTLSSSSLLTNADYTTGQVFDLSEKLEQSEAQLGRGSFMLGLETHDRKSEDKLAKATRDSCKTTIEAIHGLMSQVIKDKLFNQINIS
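test system = HEK293T-derived human Csn5 enzyme | amount = 0.24 nM Csn5 enzyme, final concentration | medium = Tris/NaCl/DTT buffer, pH 7.5 | schedule = 90 min reaction at room temperature | signal = FP | evaluation = inhibition of Csn5 cleavage, % | compound dosing = single dose of 12.5 µM compound with 0.25% DMSO | probe or stimulus = 10 nM SCFSkp2-Nedd8OG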
HNF4A DNA FP: change in binding of human HNF4 alpha to DNA; P41235; activity change, % at 10 µM; HNF4a-FITC DNA binding, fluorescence polarization, 1 h; hit rate 0.3% among 360,000; AID 1224865; in the data active means activity change above about 30%, passing the limit was not always enough
Of the large screens only hits and unclear results are named; the others gave an inactive call.

CCN(CC)c1ccc2cc(C(=O)c3cccs3)c(=O)oc2c1	HNF4A DNA FP 84
COc1ccc(NC(=O)c2sc3nc(C)nc(N4CCN(c5ccccn5)CC4)c3c2C)cc1Cl	none
NS(=O)(=O)c1ccc2nc(NC(=O)Nc3ccc(F)cc3)sc2c1	HNF4A DNA FP 43
CCn1c(SCC(=O)Nc2oc(-c3ccccc3)c(-c3ccccc3)c2C#N)nnc1-c1cc(OC)cc(OC)c1	CSN deneddyl inh 70
CC[C@]12c3[nH]c4ccccc4c3CCN1C(=O)C(CC(=O)NCCc1ccccn1)C[C@@H]2C(=O)N1CCN(C(=O)C2CC2)CC1 (stereo partly drawn)	none
O=c1oc(/C=C/c2ccccc2)nc2sc3c(c12)CCC3	HNF4A DNA FP 47
COC(=O)c1cn(-c2ccc3c(c2)[C@@]2(CC(=O)N(C)C2c2ccccc2)C(=O)N3CC(C)C)nn1 (stereo partly drawn)	none (no result: aDG glyco up, CSN deneddyl inh, HNF4A DNA FP)
CC(=O)NS(=O)(=O)c1ccc(NC(=S)NC(=O)c2ccco2)cc1	CSN deneddyl inh 93
CCCCCCCCN1CCS(=O)(=O)N(Cc2ccc(OC)cc2)C(C(=O)OC)C1 (stereo not drawn)	none (no result: aDG glyco up, CSN deneddyl inh, HNF4A DNA FP)
CCN(CC)c1ccc2cc(-c3nc4ccccc4[nH]3)c(=O)oc2c1	none (no result: Rev-erbA mod)
Cc1ccc2oc(=O)c(/C=C(\O)c3ccco3)nc2c1	HNF4A DNA FP 41
CC(C)(O)c1ccccc1CC[C@@H](SC1(CC(=O)O)CC1)c1cccc(/C=C/c2ccc3ccc(Cl)cc3n2)c1	none (no result: aDG glyco up, CSN deneddyl inh, HNF4A DNA FP)
O=C1NC(c2ccccc2)(c2ccccc2)C(=O)N1COP(=O)(O)O	none (no result: aDG glyco up, CSN deneddyl inh, HNF4A DNA FP)
CN(CCCOC(=O)c1cc2ccccc2o1)C1CN(Cc2cn(Cc3ccc([N+](=O)[O-])cc3)nn2)S(=O)(=O)C1 (stereo not drawn)	none (no result: aDG glyco up, CSN deneddyl inh, HNF4A DNA FP)
CCCOc1ccc(C2/C(=C(/O)c3ccc(F)cc3)C(=O)C(=O)N2CCCN(C)C)cc1 (stereo not drawn)	CSN deneddyl inh 39
COC(=O)[C@@]12C[C@@H](CC(=O)N3CCC(c4ccccc4)CC3)C(=O)N(Cc3ccco3)C1=CCC(C)(C)C2	CSN deneddyl inh 121
Cc1noc(C)c1COc1ccc(C(=O)OCC(=O)N2CC3(C)CC2CC(C)(C)C3)cc1 (stereo not drawn)	CSN deneddyl inh 37
O=[N+]([O-])c1ccc(N/N=C/c2ccc(OCc3cccc4ccccc34)cc2)nc1	CSN deneddyl inh 70, HNF4A DNA FP 35
O=S(=O)(c1ccccc1)N1CCN(Cc2ccccc2)CC1	none
Cc1ccc(Cn2ccc(NC(=O)c3cc(-c4ccco4)on3)n2)cc1	CSN deneddyl inh 52
Cc1ccc(Cn2ccc(NC(=O)c3cc(-c4ccc5c(c4)OCO5)on3)n2)cc1	CSN deneddyl inh 112
O=[N+]([O-])c1cccc(/C=N\N2CCN(Cc3ccccc3Cl)CC2)c1	HNF4A DNA FP 42
CCn1c(SCC(=O)c2ccccc2)nnc1-c1cccnc1	HNF4A DNA FP 36
CN(CC(=O)Nc1ccccc1Cl)C(=O)CSc1nc2ccccc2s1	none
C=c1[nH]cc(C(C)c2c(C)n(C)c3ccccc23)/c1=C/C (stereo not drawn)	none (no result: aDG glyco up, CSN deneddyl inh, HNF4A DNA FP)
C#CCOCCOCCOCCNc1nc(N2CCN(C(=O)CCCCCCCCCCNC(=O)Cn3cc(C[C@@H](C)O)nn3)CC2)nc(N2CCN(C(=O)CCCCCCCCCCNC(=O)[C@H](CCCCN)n3cc(C[C@@H](C)CC)nn3)CC2)n1	CSN deneddyl inh 87 (no result: Rev-erbA mod)
COc1ccc(NC(=O)CSc2nc3sc4c(c3c(=O)n2-c2ccc(OC)cc2)CCN(C)C4)cc1	CSN deneddyl inh 98
O=c1c2ccc(F)cc2sn1-c1ccccc1	HNF4A DNA FP 29
O=C(Nc1ccc(Cl)cc1)N1CCN(Cc2nc3ccccc3c(=O)[nH]2)CC1	none (no result: aDG glyco up, CSN deneddyl inh, HNF4A DNA FP)
N#Cc1ccc(OC[C@@H](O)CN2CCC(C(O)(c3ccccc3)c3ccccc3)CC2)cc1F	none (no result: aDG glyco up, CSN deneddyl inh, HNF4A DNA FP)
O=C(c1cccs1)N1CC[C@H]2[C@H](CCCN2Cc2ccc(F)cc2)C1	none (no result: aDG glyco up, CSN deneddyl inh, HNF4A DNA FP)
CCS(=O)(=O)Nc1ccc(-c2nnc(SCC(=O)c3ccc(NC(C)=O)c(OC)c3)o2)cc1	CSN deneddyl inh 46
CCOC(=O)[C@]12CCCCC/C=C\1N(Cc1ccc(OC)cc1)C(=O)[C@H]2CC(=O)NCc1ccc(OC)c(OC)c1	none (no result: aDG glyco up, CSN deneddyl inh, HNF4A DNA FP)
CCCc1cc(-n2ccnc2)n2c(nc3ccccc32)c1C#N	HNF4A DNA FP 59
COC(=O)[C@]12C[C@H](CC(=O)NCCCCc3ccccc3)C(=O)N(Cc3ccc(Cl)cc3Cl)C1=C[C@H](COCc1ccccc1)O[C@@H]2C	none (no result: aDG glyco up, CSN deneddyl inh, HNF4A DNA FP)
C#CCOCCOCCOCCNc1nc(N2CCN(C(=O)CCCCCCCCCCNC(=O)[C@H](CCCCN)n3cc(CCCC(=O)O)nn3)CC2)nc(N2CCN(C(=O)CCCCCCCCCCNC(=O)[C@H](CCCN=C(N)N)n3cc(C[C@@H](C)CC)nn3)CC2)n1	none (no result: Rev-erbA mod)
O=C(Cn1cc(C(F)(F)F)cc(Cl)c1=O)Nc1cccc(Cl)c1	none
S=C(Nc1ccccc1Cl)OCCN1CCCC12CCC(c1ccccc1)CC2 (stereo not drawn)	none (no result: aDG glyco up, CSN deneddyl inh, HNF4A DNA FP)
COC(=O)c1ccccc1NC(=O)CSc1nnc(C(CO)NC(=O)c2ccccc2Cl)n1C (stereo not drawn)	HNF4A DNA FP 37
Cc1ccc(NC(=S)/N=C(\N)Nc2nc(C)c3cc(C)ccc3n2)c(C)c1	none
C[C@H](NC(=O)c1nc[nH]c1C(=O)N[C@@H](C)c1ccccc1)C(=O)OC(C)(C)C	none
